From ChEMBL document CHEMBL1140211, “The role of molecular modeling in the design of analogues of the fungicidal natural products crocacins A and D” (Bioorg Med Chem, 2008)
Calls of active or inactive are those of the source. The rule behind the calls is not given here.

Legend:
[1] = (§1) Inhibition of cytochrome bc1 complex in bovine heart mitochondria by NADH oxidase assay; set-up: species or system Bos taurus
In short: (§2)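 Microtitre-plate assay with beef heart mitochondria at a final 68.8 μg/ml in pH 8.0 phosphate buffer. Compounds were diluted in DMSO (2% final) from a top final concentration of 20 ppm. Plates were preincubated 15 min at room temperature, then NADH was added in pH 8.0 phosphate buffer to a final 200 ppm.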

[2] = species on record: Bos taurus; test: as §1; in short: as §2
[3] = test system: Plasmopara viticola; test: Inhibition of Plasmopara viticola cytochrome bc1 complex inoculated in vine plant assessed as lowest drug concentration required to control 100% disease applied to leaf 1 hr prior inoculation measured after 6 to 9 days
In short: (§3)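 Spray solutions were made up in reverse osmosis water immediately before use, with Tween 20 at 0.05% by volume final to improve deposit retention. Concentrations tested were 100, 50, 25, 10, 5 and 1 ppm. The breakpoint is the lowest of these six concentrations giving 100% disease control, converted to molar units. Azoxystrobin served as the standard.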

[4] = test system: Blumeria graminis f. sp. tritici; test: Inhibition of Blumeria graminis f. sp. Tritici cytochrome bc1 complex inoculated in wheat plant assessed as lowest drug concentration required to control 100% disease applied to leaf 1 hr prior inoculation measured after 6 to 9 days; in short: as §3
[5] = test system: Puccinia triticina; test: Inhibition of Puccinia triticina cytochrome bc1 complex inoculated in wheat plant assessed as lowest drug concentration required to control 100% disease applied to leaf 1 hr prior inoculation measured after 6 to 9 days; in short: as §3
[6] = test system: Phytophthora infestans; test: Inhibition of Phytophthora infestans cytochrome bc1 complex inoculated in tomato plant assessed as lowest drug concentration required to control 100% disease applied to leaf 1 hr prior inoculation measured after 6 to 9 days; in short: as §3
[7] = test system: Mycosphaerella graminicola; test: Inhibition of Mycosphaerella graminicola cytochrome bc1 complex inoculated in wheat plant assessed as lowest drug concentration required to control 100% disease applied to leaf 1 hr prior inoculation measured after 6 to 9 days; in short: as §3

CCc1ccc(Oc2ccc(C(=O)N[C@H]3C[C@H]3CCC(=O)NCC(=O)OC)cc2)cc1
IC50 [1]: 900 nM

CCc1ccc(Oc2ccc(Cn3c(=O)oc4ccc(OCC(=O)OC)cc43)cc2)cc1
IC50 [1]: 140 nM

CCc1ccc(Cc2ccc(Cn3c(=O)oc4ccc(NCC(=O)OC)cc43)cc2)cc1
Activity [2]: inactive

CCCCCCCCCCCCC(=O)N/C=C\CCCC(=O)NCC(=O)OC
IC50 [1]: 24 nM
Activity [3]: > 100 µM

COC(=O)CNC(=O)CCC/C=C\NC(=O)c1ccc(Cc2ccc(Br)cc2)cc1
IC50 [1]: 17 nM
Activity [3]: 10 µM

CO/C=C(/C(=O)OC)c1ccccc1Oc1cc(Oc2ccccc2C#N)ncn1 [AZOXYSTROBIN]
Activity [4]: < 1.8 µM
Activity [5]: < 1.8 µM
Activity [6]: < 1.8 µM
IC50 [1]: 120 nM
Activity [3]: < 1.8 µM
Activity [7]: < 1.8 µM

CCc1ccc(Cc2ccc(C(=O)N/C=C\CCCC(=O)NCC(=O)OC)cc2)cc1
IC50 [1]: 16 nM

C/C=C(C)/C=C/C=C/[C@H](OC)[C@@H](C)[C@@H](OC)[C@@H](C)CCc1oc2c(O)c(OC)cc(OC)c2c(=O)c1C [STIGMATELLIN]
Activity [4]: > 180 µM
Activity [5]: > 180 µM
Activity [6]: > 180 µM
IC50 [1]: 81 nM
Activity [3]: 180 µM
Activity [7]: > 180 µM

COC(=O)COc1ccc2oc(=O)n(Cc3ccc(Cc4ccc(I)cc4)cc3)c2c1
IC50 [1]: 75 nM

CCCCCCOc1ccc(C(=O)N/C=C\CCCC(=O)NCC(=O)OC)cc1
IC50 [1]: 21 nM
Activity [3]: > 100 µM

CCc1ccc(Oc2ccc(C(=O)NCCOCC(=O)NCC(=O)OC)cc2)cc1
IC50 [1]: 230 nM

COC(=O)CNC(=O)CCC/C=C\NC(=O)/C=C(C)/C=C/[C@H](C)[C@H](OC)[C@H](C)[C@H](/C=C/c1ccccc1)OC [CROCACIN D]
Activity [4]: > 180 µM
Activity [5]: 9 µM
Activity [6]: 45 µM
IC50 [1]: 36 nM
Activity [3]: 25 µM
Activity [7]: 45 µM

CCc1ccc(Oc2ccc(C(=O)NCCCCC(=O)NCC(=O)OC)cc2)cc1
IC50 [1]: 400 nM

CCc1ccc(Cc2ccc(Cn3c(=O)oc4ccc(OCC(=O)OC)cc43)cc2)cc1
IC50 [1]: 45 nM

COC(=O)CNC(=O)/C=C\C/C=C\NC(=O)/C=C(C)/C=C/[C@H](C)[C@H](OC)[C@H](C)[C@H](/C=C/c1ccccc1)OC [CROCACIN A]
Activity [4]: > 180 µM
Activity [5]: 45 µM
Activity [6]: > 180 µM
IC50 [1]: 56 nM
Activity [3]: 45 µM
Activity [7]: > 180 µM

COC(=O)CNC(=O)CCCc1ccccc1NC(=O)CCCCCCCCCc1ccccc1
Activity [2]: inactive

CCOc1ccc(Cc2ccc(C(=O)N/C=C\CCCC(=O)NCC(=O)OC)cc2)cc1
IC50 [1]: 9 nM
Activity [3]: 25 µM

COC(=O)CNC(=O)CCC/C=C\NC(=O)c1ccc(Cc2ccc(I)cc2)cc1
IC50 [1]: 18 nM
